{"source": "ChEMBL document CHEMBL5724801", "about": "“EUbOPEN Chemogenomics Library - Multiplex” (2024)", "note": "Values joined by “and” are separate entries in the source; they are usually repeats but may differ in a detail not shown here. Identical values can stand only once."}
{"system": "Fibroblast", "experiment": "(§1) Multiplex assay against human fibroblast", "assay_type": "toxicity, cell-based", "details": "12 h, 1 µM, compound concentration 1 uM", "outline": "(§2)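 Tubulin, mitochondrial-mass and membrane-permeability phenotypes are per cents of healthy-nucleus cells. Cells were gated by CellPathfinder machine learning into Hoechst high-intensity objects or normal cells, normal cells into healthy, pyknosed or fragmented nuclei, and pyknosed cells into mitotic or apoptotic. Before that, live cells stained at seeding with Hoechst33342, BioTracker Green Microtubule Cytoskeleton Dye, MitoTracker Red and Annexin V Alexa Fluor 680 were imaged on a CQ1 microscope at 37°C and 5% CO2 after compound addition.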", "units": {"Population Hoechst High Intensity Objects (%)": "%", "Population Normal (%)": "%"}}
{"smiles": "CC(N)C1CCC(C(=O)Nc2ccncc2)CC1", "note": "(configuration not stated)", "Population Fragmented Nuclei (%)": "12.67% and 4.31%", "Population Healthy Nuclei (%)": "64.25% and 88.36%", "Population Hoechst High Intensity Objects (%)": 0, "Population Membrane Permeable-Phenotype (%)": "2.82% and 2.93%", "Population Mitochondria Different-Phenotype (%)": "7.75% and 8.29%", "Population Mitotic Cells (%)": "94.12% and 82.35%", "Population Normal (%)": 100, "Population Tubulin-Different-Phenotype (%)": "11.27% and 12.2%", "Total Cell Count": "221 and 232"}
{"smiles": "COc1ccc(CC(=O)NC(N/C(=N/C#N)Nc2cccc3ncccc23)C(C)(C)C)cc1OC", "note": "(configuration not stated)", "Population Fragmented Nuclei (%)": "9.24% and 8.25%", "Population Healthy Nuclei (%)": "64.67% and 81.55%", "Population Hoechst High Intensity Objects (%)": 0, "Population Membrane Permeable-Phenotype (%)": "1.68% and 2.98%", "Population Mitochondria Different-Phenotype (%)": "8.4% and 6.55%", "Population Mitotic Cells (%)": "95.83% and 85.71%", "Population Normal (%)": 100, "Population Pyknosed Nuclei (%)": "26.09% and 10.19%", "Population Tubulin-Different-Phenotype (%)": "12.61% and 16.67%", "Total Cell Count": "184 and 206"}
{"system": "Fibroblast", "experiment": "as §1", "assay_type": "toxicity, cell-based", "details": "12 h, 10 µM, compound concentration 10 uM", "outline": "as §2", "units": {"Population Hoechst High Intensity Objects (%)": "%", "Population Normal (%)": "%"}}
{"smiles": "CC(N)C1CCC(C(=O)Nc2ccncc2)CC1", "note": "(configuration not stated)", "Population Apoptotic (%)": "19.3% and 38.89%", "Population Fragmented Nuclei (%)": "9.18% and 4.02%", "Population Healthy Nuclei (%)": "63.29% and 85.63%", "Population Hoechst High Intensity Objects (%)": 0, "Population Membrane Permeable-Phenotype (%)": "3.05% and 0%", "Population Mitochondria Different-Phenotype (%)": "10.69% and 10.07%", "Population Mitotic Cells (%)": "80.7% and 61.11%", "Population Normal (%)": 100, "Population Pyknosed Nuclei (%)": "27.54% and 10.34%", "Population Tubulin-Different-Phenotype (%)": "10.69% and 8.05%", "Total Cell Count": "207 and 174"}
{"smiles": "COc1ccc(CC(=O)NC(N/C(=N/C#N)Nc2cccc3ncccc23)C(C)(C)C)cc1OC", "note": "(configuration not stated)", "Population Apoptotic (%)": "10.96% and 24.49%", "Population Fragmented Nuclei (%)": "7.46% and 8.67%", "Population Healthy Nuclei (%)": "56.22% and 63.01%", "Population Hoechst High Intensity Objects (%)": 0, "Population Membrane Permeable-Phenotype (%)": "9.73% and 2.75%", "Population Mitochondria Different-Phenotype (%)": "7.96% and 16.51%", "Population Mitotic Cells (%)": "89.04% and 75.51%", "Population Normal (%)": 100, "Population Pyknosed Nuclei (%)": "36.32% and 28.32%", "Population Tubulin-Different-Phenotype (%)": "26.55% and 38.53%", "Total Cell Count": "201 and 173"}
{"system": "Fibroblast", "experiment": "as §1", "assay_type": "toxicity, cell-based", "details": "24 h, 1 µM, compound concentration 1 uM", "outline": "as §2", "units": {"Population Hoechst High Intensity Objects (%)": "%", "Population Normal (%)": "%"}}
{"smiles": "CC(N)C1CCC(C(=O)Nc2ccncc2)CC1", "note": "(configuration not stated)", "Population Apoptotic (%)": "11.11% and 33.33%", "Population Fragmented Nuclei (%)": "6.64% and 2.82%", "Population Healthy Nuclei (%)": "78.42% and 89.92%", "Population Hoechst High Intensity Objects (%)": 0, "Population Membrane Permeable-Phenotype (%)": "4.23% and 2.69%", "Population Mitochondria Different-Phenotype (%)": "0.53% and 5.83%", "Population Mitotic Cells (%)": "88.89% and 66.67%", "Population Normal (%)": 100, "Population Pyknosed Nuclei (%)": "14.94% and 7.26%", "Population Tubulin-Different-Phenotype (%)": "7.41% and 11.66%", "Total Cell Count": "241 and 248"}
{"smiles": "COc1ccc(CC(=O)NC(N/C(=N/C#N)Nc2cccc3ncccc23)C(C)(C)C)cc1OC", "note": "(configuration not stated)", "Population Fragmented Nuclei (%)": "11.21% and 6.25%", "Population Healthy Nuclei (%)": "68.16% and 81.25%", "Population Hoechst High Intensity Objects (%)": 0, "Population Membrane Permeable-Phenotype (%)": "3.95% and 0%", "Population Mitochondria Different-Phenotype (%)": "10.53% and 7.1%", "Population Mitotic Cells (%)": "95.65% and 76.92%", "Population Normal (%)": 100, "Population Pyknosed Nuclei (%)": "20.63% and 12.5%", "Population Tubulin-Different-Phenotype (%)": "19.08% and 13.02%", "Total Cell Count": "223 and 208"}
{"system": "Fibroblast", "experiment": "as §1", "assay_type": "toxicity, cell-based", "details": "24 h, 10 µM, compound concentration 10 uM", "outline": "as §2", "units": {"Population Hoechst High Intensity Objects (%)": "%", "Population Normal (%)": "%"}}
{"smiles": "CC(N)C1CCC(C(=O)Nc2ccncc2)CC1", "note": "(configuration not stated)", "Population Apoptotic (%)": "18.18% and 44.44%", "Population Fragmented Nuclei (%)": "6.51% and 6.08%", "Population Healthy Nuclei (%)": "78.14% and 88.95%", "Population Hoechst High Intensity Objects (%)": 0, "Population Membrane Permeable-Phenotype (%)": "2.38% and 0%", "Population Mitochondria Different-Phenotype (%)": "4.76% and 8.07%", "Population Mitotic Cells (%)": "81.82% and 55.56%", "Population Normal (%)": 100, "Population Tubulin-Different-Phenotype (%)": "13.69% and 11.8%", "Total Cell Count": "215 and 181"}
{"smiles": "COc1ccc(CC(=O)NC(N/C(=N/C#N)Nc2cccc3ncccc23)C(C)(C)C)cc1OC", "note": "(configuration not stated)", "Population Fragmented Nuclei (%)": "5.12% and 8.43%", "Population Healthy Nuclei (%)": "64.65% and 75.3%", "Population Hoechst High Intensity Objects (%)": 0, "Population Membrane Permeable-Phenotype (%)": "7.19% and 2.4%", "Population Mitochondria Different-Phenotype (%)": "10.07% and 8%", "Population Mitotic Cells (%)": "92.31% and 70.37%", "Population Normal (%)": 100, "Population Pyknosed Nuclei (%)": "30.23% and 16.27%", "Population Tubulin-Different-Phenotype (%)": "33.09% and 40.8%", "Total Cell Count": "215 and 166"}
{"system": "Fibroblast", "experiment": "as §1", "assay_type": "toxicity, cell-based", "details": "48 h, 1 µM, compound concentration 1 uM", "outline": "as §2", "units": {"Population Hoechst High Intensity Objects (%)": "%", "Population Normal (%)": "%"}}
{"smiles": "CC(N)C1CCC(C(=O)Nc2ccncc2)CC1", "note": "(configuration not stated)", "Population Apoptotic (%)": "30.77% and 83.33%", "Population Fragmented Nuclei (%)": "11.15% and 6.02%", "Population Healthy Nuclei (%)": "83.85% and 91.57%", "Population Hoechst High Intensity Objects (%)": 0, "Population Membrane Permeable-Phenotype (%)": "0.92% and 3.07%", "Population Normal (%)": 100, "Population Pyknosed Nuclei (%)": "5% and 2.41%", "Population Tubulin-Different-Phenotype (%)": "3.21% and 10.09%", "Total Cell Count": "260 and 249"}
{"smiles": "COc1ccc(CC(=O)NC(N/C(=N/C#N)Nc2cccc3ncccc23)C(C)(C)C)cc1OC", "note": "(configuration not stated)", "Population Apoptotic (%)": "0% and 18.75%", "Population Fragmented Nuclei (%)": "7.56% and 7.18%", "Population Healthy Nuclei (%)": "85.29% and 85.17%", "Population Hoechst High Intensity Objects (%)": 0, "Population Membrane Permeable-Phenotype (%)": "0.99% and 1.12%", "Population Mitochondria Different-Phenotype (%)": "11.82% and 3.37%", "Population Mitotic Cells (%)": "100% and 81.25%", "Population Normal (%)": 100, "Population Pyknosed Nuclei (%)": "7.14% and 7.66%", "Population Tubulin-Different-Phenotype (%)": "5.42% and 14.04%", "Total Cell Count": "238 and 209"}
{"system": "Fibroblast", "experiment": "as §1", "assay_type": "toxicity, cell-based", "details": "48 h, 10 µM, compound concentration 10 uM", "outline": "as §2", "units": {"Population Hoechst High Intensity Objects (%)": "%", "Population Normal (%)": "%"}}
{"smiles": "CC(N)C1CCC(C(=O)Nc2ccncc2)CC1", "note": "(configuration not stated)", "Population Apoptotic (%)": "50% and 33.33%", "Population Fragmented Nuclei (%)": "10.31% and 6.56%", "Population Healthy Nuclei (%)": "86.64% and 90.16%", "Population Hoechst High Intensity Objects (%)": 0, "Population Membrane Permeable-Phenotype (%)": "0.44% and 0.61%", "Population Mitotic Cells (%)": "50% and 66.67%", "Population Normal (%)": 100, "Population Pyknosed Nuclei (%)": "3.05% and 3.28%", "Population Tubulin-Different-Phenotype (%)": "3.08% and 11.52%", "Total Cell Count": "262 and 183"}
{"smiles": "COc1ccc(CC(=O)NC(N/C(=N/C#N)Nc2cccc3ncccc23)C(C)(C)C)cc1OC", "note": "(configuration not stated)", "Population Apoptotic (%)": "27.78% and 30.77%", "Population Fragmented Nuclei (%)": "8.23% and 15.18%", "Population Healthy Nuclei (%)": "83.98% and 78.01%", "Population Hoechst High Intensity Objects (%)": 0, "Population Mitochondria Different-Phenotype (%)": "12.89% and 4.03%", "Population Mitotic Cells (%)": "72.22% and 69.23%", "Population Normal (%)": 100, "Population Pyknosed Nuclei (%)": "7.79% and 6.81%", "Population Tubulin-Different-Phenotype (%)": "17.01% and 47.65%", "Total Cell Count": "231 and 191"}
